Assay results: ChEMBL document CHEMBL1134949, “New irreversible adenosine A(1) antagonists based on FSCPX” (Bioorg Med Chem Lett, 2002)
pIC50, pKd: −log10 of the molar value. “And” between values parts separate entries of the source, which are not always exact repeats. Equal values may be shown once.

Assays:
[1] = molecular target: T1, Adenosine receptor A1 (Homo sapiens) (UniProt P30542); assay: Percentage loss of [3H]DPCPX binding to Adenosine A1 receptor in the presence of Xanthine derivative at 100 nM from DDT1 MF2 cells; type: cell-based
T1 sequence (whole entry): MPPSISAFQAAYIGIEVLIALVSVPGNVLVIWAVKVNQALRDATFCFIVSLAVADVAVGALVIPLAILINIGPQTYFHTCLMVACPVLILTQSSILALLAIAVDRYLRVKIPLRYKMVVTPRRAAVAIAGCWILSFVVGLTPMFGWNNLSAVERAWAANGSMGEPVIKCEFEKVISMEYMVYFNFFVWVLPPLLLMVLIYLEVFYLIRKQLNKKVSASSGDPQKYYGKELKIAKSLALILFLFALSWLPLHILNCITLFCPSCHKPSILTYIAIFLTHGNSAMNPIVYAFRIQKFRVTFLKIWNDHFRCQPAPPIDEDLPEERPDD
Method in brief: (§1)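 DDT1 MF-2 cells preincubated with or without antagonist (5 or 100 nM) for 30 min at 30 °C, then 10 cell wash cycles to remove unbound ligand. Membranes then prepared and assayed for [3H]DPCPX Bmax and KD. Receptor loss is the reduction in Bmax versus control. Mean ± SE, n = 3-6.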

[2] = molecular target: T1, Adenosine receptor A1 (Homo sapiens); assay: Percentage loss of [3H]-DPCPX binding to Adenosine A1 receptor in the presence of Xanthine derivative at 5 nM from DDT1 MF2 cells; type: cell-based; method in brief: as §1
[3] = Inhibitory concentration against [3H]DPCPX binding to Adenosine A1 receptor from DDT1 MF2 cells
[4] = Equilibrium dissociation constant for [3H]DPCPX binding to Adenosine A1 receptor from DDT1 MF2 cell membranes

Row | Structure (SMILES) | Loss [1] [%] | Loss [2] [%] | pIC50 [3] | pKd [4]
1 | CCCn1c(=O)c2nc(C3CC4CCC3C4)[nH]c2n(CCCCC(=O)c2ccc(S(=O)(=O)F)cc2)c1=O (stereo not drawn) | 81 | 50 |  | 
2 | CCCn1c(=O)c2nc(C3CCCC3)[nH]c2n(CCCCC(=O)c2ccc(S(=O)(=O)F)cc2)c1=O | 73 | 51 |  | 
3 | CCCn1c(=O)c2nc(C3CCCC3)[nH]c2n(CCCNC(=O)c2ccc(S(=O)(=O)F)cc2)c1=O |  |  | 7.68 | 9.44 and 9.51
4 | CCCn1c(=O)c2nc(C3CCCCC3)[nH]c2n(CCCCC(=O)c2ccc(S(=O)(=O)F)cc2)c1=O | 78 | 56 |  | 
